Published values from different studies.
Compare with care: the assays were run in different laboratories.
Target: RAC-gamma serine/threonine-protein kinase (AKT3, Homo sapiens, UniProt Q9Y243)

| SMILES | test | setting | measurement | result |
| --- | --- | --- | --- | --- |
| Cn1c2c(c3ccc(Cl)c(Cl)c31)C(C#N)C(C)(C)NC2=O (centres unmarked) | thermal stability, DSF | 10 µM | ΔTm | -0.2 °C |
| CN(C)CC#Cc1ccc(OCCCc2sc(N3CCc4cccc(C(=O)Nc5nc6ccccc6s5)c4C3)nc2C(=O)O)c(F)c1 | cell-free assay, competition with immobilised ligand | 1 µM | remaining binding | 100% |
| N#CC1c2c([nH]c3c(Cl)c(Cl)ccc23)C(=O)NC12CCCCC2 (racemic) | thermal stability, DSF | 10 µM | ΔTm | -0.7 °C |
| CO[C@@H](C)c1c(Nc2ccc([C@@H](N(C)C(=O)C3CCS(=O)(=O)CC3)C(F)(F)F)cc2)cnc2cc(Cl)nn12 | cell-free assay, competition with immobilised ligand | 1 µM | remaining binding | 65% |
| CCN(CC)c1ccc(C2=NNC(=O)CC2C)cc1[N+](=O)[O-] (centres unmarked) | enzyme activity, inhibitor | 10 µM | remaining activity | 91% |
| CCCOc1ccc(OC)c(F)c1C(=O)c1ccc(C(=O)N[C@@H]2CNC[C@H]2NC(=O)c2ccc3[nH]ncc3c2)cc1 | enzyme activity, inhibitor | 0.75 µM | remaining activity | 39% |
| CC(C)(C)c1nc(-c2cccc(NS(=O)(=O)c3c(F)cccc3F)c2F)c(-c2ccnc(N)n2)s1 | enzyme activity, inhibitor, radiometric | 1 µM | remaining activity | 80% |
| Cc1cc(NC(=O)c2cccc3cc(-c4cccc5[nH]nc(N)c45)ccc23)ccc1F | enzyme activity, inhibitor | 0.1 µM | activity vs control | 90% |
| Cc1ccc(NC(=O)c2ccc(C)c(C(F)(F)F)c2)cc1C#Cc1nn(C2CCC(O)CC2)c2ncnc(N)c12 (centres unmarked) | cell-free assay | 10 µM | remaining signal | 94% |
| Cn1c2c(c3ccc(Cl)c(Cl)c31)C(C#N)C1(CCNCC1)NC2=O (racemic) | thermal stability, DSF | 10 µM | ΔTm | -0.1 °C |
| CC(C)(O)[C@H]1CC[C@H](Nc2ccc3ncc(-c4cccc(C(F)(F)F)c4)n3n2)CC1 | enzyme activity, inhibitor | 1 µM | remaining activity | 96.5% |
| Cn1c2c(c3ccc(Cl)c(Cl)c31)C(C#N)C1(CCCC1)NC2=O (centres unmarked) | thermal stability, DSF | 10 µM | ΔTm | -0.1 °C |
| CCCS(=O)(=O)Nc1ccc(F)c(C(=O)c2c[nH]c3ncc(-c4ccc(Cl)cc4)cc23)c1F | enzyme activity, inhibitor | 1 µM | inhibition | < 10% |
| CNC(=O)c1cc(Oc2ccc(NC(=O)Nc3ccc(Cl)c(C(F)(F)F)c3)cc2)ccn1 | enzyme activity, inhibitor | 10 µM | inhibition | -1% |
| Cc1ccc(NC(=O)c2ccc(CN3CCN(C)CC3)cc2)cc1Nc1nc(-c2cccnc2)cs1 | cell-free assay | 0.5 µM | remaining signal | 102% |
| Cc1ccc(C(=O)Nc2ccc(CN3CCN(C)CC3)c(C(F)(F)F)c2)cc1C#Cc1cnc2cccnn12 | enzyme activity, inhibitor | 23.5 nM | remaining activity | 100% |

| SMILES | test | setting | measurement | result |
| --- | --- | --- | --- | --- |
| O=C(N1CCS(=O)(=O)CC1)N1C[C@H](c2ccc(OC(F)(F)F)cc2)C[C@H](c2nc(C3CC3)no2)C1 | cell-free assay, competition with immobilised ligand | 1 µM | remaining binding | 100% |
| Cc1ccc(C(=O)NCc2ccsc2)cc1C#Cc1cn(C(C)C)c2ncnc(N)c12 | enzyme activity, inhibitor | 1 µM | activity vs control | 79% |
| C[C@@H]1CCN(C(=O)CC#N)C[C@@H]1N(C)c1ncnc2[nH]ccc12 | cell-free assay, inhibitor | 0.5 µM | remaining signal | 85.8% |
| COc1cc2ncnc(Nc3ccc(Oc4ccccc4)cc3C)c2cc1OC | enzyme activity, inhibitor | 1 µM | inhibition | 6% |
| COc1cc(F)ccc1-c1ncnc(Nc2cccc(C[S@](C)(=N)=O)c2)n1 | enzyme activity, inhibitor | 10 µM | activity vs control | 100% |
| COc1cc(Cl)c(C(=O)N[C@@H](CN[C@H]2CC[C@@H](N)CC2)Cc2ccc(C#N)cc2)cc1-c1ccc(CN[C@H](C)c2ccc(C)cc2)o1 | enzyme activity, inhibitor | 1 µM | remaining activity | 97% |
| FC(F)(F)c1ccc2c(c1)nc(-c1cccnc1)n2C1CC1 | cell-free assay, competition with immobilised ligand | 1 µM | remaining binding | 100% |
| Cc1ccc(Nc2nccc(N(C)c3ccc4c(C)n(C)nc4c3)n2)cc1S(N)(=O)=O | enzyme activity, inhibitor | 0.5 µM | remaining activity | 93.3% |
| Cn1cc(Cl)c2c(Oc3c(F)cc(Nc4cc(Cl)nc(N)n4)cc3F)ccnc21 | cell-free assay, competition with immobilised ligand | 0.1 µM | remaining binding | 98% |
| CCC1(CC)NC(=O)c2c(c3ccc(Cl)c(Cl)c3n2C)C1C#N (centres unmarked) | thermal stability, DSF | 10 µM | ΔTm | 0.1 °C |
| Cc1c(NC(=O)c2cc(C(N)=O)nc3cc(F)ccc23)c(C(F)(F)F)nn1Cc1ccc(C#N)cc1 | cell-free assay, competition with immobilised ligand | 1 µM | remaining binding | 81% |
| O=C(Nc1cnn(-c2csc(C(=O)NC3COC3)c2)c1)Nc1ccccc1Cl | enzyme activity, inhibitor | 5 µM | remaining activity | 87.3% |
| Cc1cc(NC(=O)c2cccc(S(F)(F)(F)(F)F)c2)cc(-n2ccn3nc(-c4cccnc4)cc23)c1 | cell-free assay, competition with immobilised ligand | 1 µM | remaining binding | 100% |
| COc1cc(Nc2c(C#N)cnc3cc(OCCCN4CCN(C)CC4)c(OC)cc23)c(Cl)cc1Cl | cell-free assay | 0.5 µM | remaining signal | 90.7% |
| Cn1nc(C(F)(F)F)cc1-c1cnc(N2CCc3cc(S(=O)(=O)Nc4c(F)cc(Cl)cc4F)cc(N4CCCC4=O)c32)nc1 | cell-free assay, competition with immobilised ligand | 1 µM | remaining binding | 84% |
| CC1(C)NC(=O)c2[nH]c3c(Cl)c(Cl)ccc3c2C1C#N (centres unmarked) | thermal stability, DSF | 10 µM | ΔTm | 0 °C |
